From ChEMBL document CHEMBL5357044, “Discovery of a dual-acting inhibitor of interleukin-1β and STATs for the treatment of inflammatory bowel disease” (RSC Med Chem, 2024) come the findings set out here.

In assay [1] the target is NACHT, LRR and PYD domains-containing protein 3 (Mus musculus, UniProt Q8R4B8). Put plainly: Inhibition of NLRP3 inflammasome activation in mouse J774.A1 cells assessed as reduction in LPS-stimulated IL-1beta level pretreated for 1 hr followed by nigericin treatment for 1 hr by ELISA. In kind it is cell-based. In short, it runs like this: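 J774A.1 cells (DMEM, 10% FBS) primed with LPS 1 μg mL−1 for 5 h, compound 1 h, then nigericin 10 μM for 1 h. Supernatant IL-1β by ELISA; IC50 from three separate determinations.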
For orientation: An ELISA detects its analyte on a solid surface through an enzyme-linked reagent.

Assay [2] deals with Mus musculus. The assay is described as follows: Anti-colitis activity against DSS-induced ulcerative colitis mouse model assessed as increase in body weight at 10 mg/kg/day, po treated for 9 days. It is filed as functional, organism-based. As to conditions: time 9.0 day. In short, it runs like this: (§1)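 DSS colitis: 2.5% DSS in drinking water days 1–7, water days 8–9. Salicylazosulfapyridine given daily by intragastric gavage, 10 mg kg−1. Body weight and fecal blood recorded daily; colon length measured at sacrifice on day 9.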

In assay [3] the test system is Colon. The assay is described as follows: Anti-colitis activity against DSS-induced ulcerative colitis mouse model assessed as increase in goblet cells in colon tissue at 10 mg/kg/day, po for 9 days by H and E staining based analysis. As to conditions: time 9.0 day. It is filed as functional, organism-based. In outline:
(§2)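 H&E-stained colon sections (×20) scored for inflammatory cell infiltration, goblet cell depletion and crypt architecture. Samples were taken on day 9 from mice given 2.5% DSS water days 1–7 and daily intragastric SASP 10 mg kg−1.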

Assay [4] relates to Mus musculus. Put plainly: Anti-colitis activity against DSS-induced ulcerative colitis mouse model assessed as increase in colon length at 10 mg/kg/day, po treated for 9 days. It is filed as functional, organism-based. As to conditions: time 9.0 day. In outline:
as §1

The subject of assay [5] is Colon. The assay is described as follows: Anti-colitis activity against DSS-induced ulcerative colitis mouse model assessed as increase in crypt architecture in colon tissue at 10 mg/kg/day, po for 9 days by H and E staining based analysis. In kind it is functional, organism-based. As to conditions: time 9.0 day. In outline:
as §2

For assay [6], the system named is Colon. Put plainly: Anti-colitis activity against DSS-induced ulcerative colitis mouse model assessed as decrease in infiltration of inflammatory cells in colon tissue at 10 mg/kg/day, po for 9 days by H and E staining based analysis. As to conditions: time 9.0 day. In kind it is functional, organism-based. In short, it runs like this: as §2
The test system of assay [7] is Mus musculus. The assay is described as follows: Anti-colitis activity against DSS-induced ulcerative colitis mouse model assessed as decrease in hemafecia at 10 mg/kg/day, po treated for 9 days. In kind it is functional, organism-based. As to conditions: time 9.0 day. In outline: as §1

Activity calls are given as the source filed them. The rule behind the calls is not given here.

NACHT, LRR and PYD domains-containing protein 3, sequence (Q8R4B8 whole entry, the tested form may be a part): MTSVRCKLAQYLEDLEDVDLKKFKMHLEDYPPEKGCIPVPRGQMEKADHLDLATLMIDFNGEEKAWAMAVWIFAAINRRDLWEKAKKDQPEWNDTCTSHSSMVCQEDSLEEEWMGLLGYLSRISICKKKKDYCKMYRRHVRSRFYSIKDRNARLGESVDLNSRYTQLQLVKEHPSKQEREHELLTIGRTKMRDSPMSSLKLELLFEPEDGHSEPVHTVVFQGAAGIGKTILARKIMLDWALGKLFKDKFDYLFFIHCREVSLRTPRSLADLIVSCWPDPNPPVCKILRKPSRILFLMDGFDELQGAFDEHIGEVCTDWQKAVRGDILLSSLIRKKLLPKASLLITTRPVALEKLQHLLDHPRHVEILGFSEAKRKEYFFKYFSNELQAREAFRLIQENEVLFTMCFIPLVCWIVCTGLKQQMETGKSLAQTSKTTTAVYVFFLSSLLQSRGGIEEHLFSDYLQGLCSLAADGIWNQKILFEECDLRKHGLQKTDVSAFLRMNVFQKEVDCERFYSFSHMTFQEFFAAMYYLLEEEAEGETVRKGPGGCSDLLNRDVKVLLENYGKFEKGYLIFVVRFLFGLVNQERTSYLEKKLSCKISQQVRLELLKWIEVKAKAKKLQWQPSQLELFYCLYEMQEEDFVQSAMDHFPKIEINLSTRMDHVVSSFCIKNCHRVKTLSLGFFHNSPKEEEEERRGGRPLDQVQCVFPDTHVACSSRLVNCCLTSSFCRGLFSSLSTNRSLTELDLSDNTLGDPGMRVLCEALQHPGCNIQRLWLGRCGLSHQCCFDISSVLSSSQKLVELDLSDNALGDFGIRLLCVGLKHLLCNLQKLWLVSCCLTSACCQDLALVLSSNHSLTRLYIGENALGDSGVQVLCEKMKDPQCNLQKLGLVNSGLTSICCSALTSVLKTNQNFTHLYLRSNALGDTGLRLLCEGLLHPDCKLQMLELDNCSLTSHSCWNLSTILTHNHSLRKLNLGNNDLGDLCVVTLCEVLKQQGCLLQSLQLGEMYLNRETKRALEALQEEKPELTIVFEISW

As to `Cc1cc(/C=C/C(=O)c2ccc3c(c2)COC32CNC2)cc(C)c1O`, in assay [1], the IC50 worked out at 5.21 µM.

Consider `COc1ccc(C(=O)/C=C/c2cc(C)c(O)c(C)c2)cc1`, for which, in assay [1], the IC50 stood at 14.4 µM. Regarding `COC(=O)C1(C(=O)Nc2ccc(C(=O)/C=C/c3cc(C)c(O)c(C)c3)cc2)CC1`, the IC50 in assay [1] was determined as 3.01 µM. Same read-out and setting: the figure for `COC(=O)CNC(=O)c1ccc(C(=O)/C=C/c2cc(C)c(O)c(C)c2)cc1` is 1.08 µM; for `Cc1cc(/C=C/C(=O)c2ccc(C(=O)NCC(=O)Nc3ccccc3)cc2)cc(C)c1O` it is more than 50 µM. Take `CSc1ccc(C(=O)/C=C/c2cc(O)cc(O)c2)cc1`: in assay [1], the 50% inhibitory concentration (IC50) was determined as 1.57 µM. On the same count and under the same terms, with `Cc1cc(/C=C/C(=O)c2ccc(C(=O)NCC(=O)N(C)C)cc2)cc(C)c1O` the figure was 5.97 µM.

For the molecule `CNC(=O)CNC(=O)c1ccc(C(=O)/C=C/c2cc(C)c(O)c(C)c2)cc1`, the concentration for half-maximal inhibition (IC50) in assay [1] stood at 3.02 µM. As for `Cc1cc(/C=C/C(=O)c2ccc(C(=O)O)cc2)cc(C)c1O`, the IC50 in assay [1] is more than 50 µM. Still for that read-out and setting: with `Cc1cc(/C=C/C(=O)c2ccc(NC(=O)CCN(C)C)cc2)cc(C)c1O` the figure was 5.97 µM.

Regarding `O=C(O)c1cc(/N=N/c2ccc(S(=O)(=O)Nc3ccccn3)cc2)ccc1O`, the outcome with Mus musculus [2] and in the assay with Mus musculus [7] was inactive. In addition, the result in the assay with Colon [3], with Mus musculus [4], in the assay with Colon [5] and in the assay with Colon [6] was Active. Regarding `CCOC(=O)CSc1ccc(C(=O)/C=C/c2cc(C)c(O)c(C)c2)cc1`, the IC50 in assay [1] is 4.93 µM. On the same count and under the same terms, with `COC(=O)[C@H](Cc1ccccc1)NC(=O)c1ccc(C(=O)/C=C/c2cc(C)c(O)c(C)c2)cc1` the figure was 1.09 µM; with `CCN(CC)C(=O)CNC(=O)c1ccc(C(=O)/C=C/c2cc(C)c(O)c(C)c2)cc1`, 5.95 µM; with `CCN(CC)C(=S)Sc1ccc(C(=O)/C=C/c2cc(C)c(O)c(C)c2)cc1`, 27.1 µM. As to `CCNC(=O)CNC(=O)c1ccc(C(=O)/C=C/c2cc(C)c(O)c(C)c2)cc1`, the 50% inhibitory concentration (IC50) in assay [1] was determined as 3.96 µM. Take `CCN(CC)C(=S)SCCC(=O)Nc1ccc(C(=O)/C=C/c2cc(C)c(O)c(C)c2)cc1`: the half-maximal inhibitory concentration (IC50) in assay [1] was found to be 3.8 µM. Still for that read-out and setting: with `Cc1cc(/C=C/C(=O)c2ccc(C(=O)NCC(=O)O)cc2)cc(C)c1O` the figure was more than 50 µM.

As for `CSc1ccc(C(=O)/C=C/c2cc(C)c(O)c(C)c2)cc1`, the 50% inhibitory concentration (IC50) in assay [1] is 3.67 µM. As for `Cc1cc(/C=C/C(=O)c2ccc(C(=O)N[C@@H](Cc3ccccc3)C(=O)O)cc2)cc(C)c1O`, the IC50 in assay [1] came out at 3.37 µM. Same read-out and setting: with `CCOC(=O)c1ccc(C(=O)/C=C/c2cc(C)c(O)c(C)c2)cc1` the figure was 8.36 µM.

What is called IC50 is the concentration that gives 50% inhibition.
